# Sampled rows, rich in hits. Any-hit rate of the full collection: about 2.3%.
# TRPC4 agonist: activators of mouse TRPC4 channel. Q9QUQ5. HEK293 TRPC4beta/mu-opioid, Fluo4 calcium fluorescence; stronger effect = higher value. B-score at 10 µM. 310,000 tested, 0.49% active. AID 2237;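 active means B-score above 5 SD of library B-scores, and initial fluorescence ratio not above library mean plus 5 SD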;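 further: positive B-score marks a calcium rise read as TRPC4 activation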
# Target sequence (Q9QUQ5 whole entry, looked up): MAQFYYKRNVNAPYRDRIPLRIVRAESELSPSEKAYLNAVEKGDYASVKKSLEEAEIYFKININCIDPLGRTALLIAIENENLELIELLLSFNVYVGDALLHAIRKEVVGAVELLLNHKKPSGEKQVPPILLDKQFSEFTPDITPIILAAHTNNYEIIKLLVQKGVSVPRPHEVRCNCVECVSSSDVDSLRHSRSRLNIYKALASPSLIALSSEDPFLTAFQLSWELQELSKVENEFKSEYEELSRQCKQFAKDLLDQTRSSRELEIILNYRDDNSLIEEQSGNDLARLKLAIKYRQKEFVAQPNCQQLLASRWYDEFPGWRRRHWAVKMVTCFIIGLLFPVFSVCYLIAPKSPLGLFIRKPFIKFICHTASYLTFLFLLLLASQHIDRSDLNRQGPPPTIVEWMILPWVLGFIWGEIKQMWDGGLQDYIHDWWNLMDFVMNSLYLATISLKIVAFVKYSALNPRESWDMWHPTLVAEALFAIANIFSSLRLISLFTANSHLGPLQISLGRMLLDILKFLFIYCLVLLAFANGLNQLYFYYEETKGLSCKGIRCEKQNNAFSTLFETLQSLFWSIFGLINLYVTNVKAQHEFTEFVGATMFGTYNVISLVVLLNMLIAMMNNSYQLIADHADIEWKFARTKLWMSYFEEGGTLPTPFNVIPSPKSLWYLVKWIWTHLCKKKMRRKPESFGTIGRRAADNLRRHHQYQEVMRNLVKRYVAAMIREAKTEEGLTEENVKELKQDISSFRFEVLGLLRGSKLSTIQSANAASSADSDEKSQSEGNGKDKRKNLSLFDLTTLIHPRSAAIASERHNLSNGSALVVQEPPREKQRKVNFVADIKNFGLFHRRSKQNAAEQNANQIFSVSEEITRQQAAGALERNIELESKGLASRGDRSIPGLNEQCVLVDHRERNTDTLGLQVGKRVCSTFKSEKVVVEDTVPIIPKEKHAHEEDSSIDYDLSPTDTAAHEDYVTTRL
#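 system = HEK293 cells stably co-expressing mouse TRPC4beta and mu-opioid receptor | schedule = Fluo4 dye loading 45 min at room temperature, 110 s recording | measure = B-scored integrated calcium fluorescence ratio | signal = Fluo4 calcium-sensitive dye fluorescence, kinetic, 1 Hz baseline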
# TRPC6 inhibitor: blocks the mouse TRPC6 cation channel. HEK293-TRPC6, membrane potential dye, ACh-evoked depolarization; stronger effect = lower value. 310,000 tested, 1.1% active. Q61143. B-score at 10 µM. AID 2553;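 active means B-score under library mean minus 3 SD, initial fluorescence not abnormally high, positive integrated signal ratio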;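 further: B-score derived from integrated fluorescence ratio over the kinetic read; more negative B-score means stronger inhibition of depolarization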
# TRPC6 act: mouse TRPC6 channel activation; Q61143; 310,000 tested, 0.13% active; B-score at 10 µM; HEK293-TRPC6 membrane potential dye fluorescence; stronger effect = higher value;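 active means B-score of the integrated fluorescence ratio above library mean plus 3 SD, and starting fluorescence ratio within library mean plus 5 SD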;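 further: higher score means more depolarization so channel activation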
# TRPC4 potent: TRPC4 (mouse) allosteric potentiation. HEK293 TRPC4beta/mu-opioid, DAMGO EC20, Fluo-4 Ca2+ flux; stronger effect = higher value. B-score at 10 µM. 310,000 tested, 0.42% active. AID 2227;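 active means B-score of calcium response area above 5 SD of library B-scores, with initial fluorescence ratio within 5 SD of library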;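 further: B-score of integrated fluorescence ratio over time as area under calcium response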
# TRPC4 block: TRPC4 (mouse) channel inhibition; Q9QUQ5; HEK293 TRPC4beta/mu-opioid, DAMGO-evoked Fluo4 calcium flux; stronger effect = lower value; B-score at 10 µM; 300,000 tested, 0.39% active; AID 2247;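 active means B-score over 3 SD under the library average, no early fluorescence shift, positive overall ratio signal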
#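 Assay system: TRPC4beta/mu-opioid receptor HEK293 cell line; compound dosing: single concentration per test compound; detection: Fluo4 Ca2+ flux fluorescence; evaluation: per-well B score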
# * marks the source's active call; other numbers are inactive results; i = inactive.
SMILES,TRPC4 agonist,TRPC6 inhibitor,TRPC6 act,TRPC4 potent,TRPC4 block
CCc1nc(SCC(=O)NC2CCCC2)c2oc3ccccc3c2n1,i,i,i,i,i
O=C(COc1ccc(Cl)cc1)Nc1ccc(C(=O)O)cc1NC(=O)COc1ccc(Cl)cc1,i,i,i,i,-6*
CCOC(=O)C1=C(C)N(CCCC(=O)O)C(=O)NC1c1cc2ccccc2c2ccccc12 (stereo not drawn),i,i,i,i,i
Cc1ccccc1NC(=O)CN1C(=O)S/C(=C/c2cccnc2)C1=O,i,i,i,i,i
O=S(=O)(c1cccs1)N1CCN(c2ccnc3cc(Cl)ccc23)CC1,i,i,i,11*,i
Cc1cccc(C)c1NC(=O)C1CCCN1S(=O)(=O)c1ccc2c(c1)n(C)c(=O)c(=O)n2C (stereo not drawn),i,i,i,i,i
CCC(CC)NCc1ccc2c(c1)c1ccccc1n2CC,i,i,i,i,i
COc1cccc(-c2nc(CS(=O)CC(=O)NCCc3ccc(C)cc3)c(C)o2)c1 (stereo not drawn),i,i,i,i,i
O=C(c1cccc(S(=O)(=O)N2CCc3ccccc32)c1)N1CCN(c2ccccn2)CC1,i,i,16*,i,i
CCOC(=O)C1(Cc2cccc(F)c2)CCN(Cc2cnn(CC)c2)CC1,125*,i,i,i,i
Cc1ccc(OCc2cc(C(=O)N(C)CCc3ccccn3)no2)cn1,81*,i,i,i,i
CCc1nc(N2CCN(S(C)(=O)=O)CC2)c2c3c(sc2n1)CCCC3,i,i,i,i,i
COc1cc(/C=C2\C(=N)N3N=CSC3=NC2=O)ccc1OS(=O)(=O)c1ccccc1,i,i,i,i,i
CCN1CCN(C(=O)C(=O)c2c(C)[nH]c3ccccc23)CC1,i,i,i,i,i
CCOC(=O)CSc1nc2ccccc2c(=O)n1CC1CCCC1,i,i,i,i,-9*
CCOc1cc(/C=N/NC(=O)c2ccc(CN3CCOCC3)cc2)ccc1OC,i,i,i,i,i
O=C1CC2(CCN(S(=O)(=O)c3ccccc3)CC2)Oc2ccccc21,i,i,i,50*,i
CCCCN(CC)CCNC(=O)c1cc2c(-c3ccc(Cl)cc3)nn(C)c2s1,94*,i,i,i,i
Cc1ccc(-c2c(C(=O)N/N=C/c3c[nH]c4ccccc34)nnn2-c2nonc2N)cc1,i,i,i,i,i
O=C(CCC(=O)N1CCN(c2ccccn2)CC1)Nc1nnc(C(F)(F)F)s1,i,i,i,i,i
O=C(Nc1ccc(Br)c2ccccc12)c1ccc2ccccc2c1O,i,i,i,i,i
Cc1cc(Br)c2c(c1)C1(OCCO1)C(=O)N2,i,i,i,i,i
CC1(C)[C@@H](O)CC[C@]2(C)C3C(O)C=C4[C@H]5C[C@@](C)(C(=O)O)CC[C@]5(C)CC[C@]4(C)[C@]3(C)CC[C@@H]12 (stereo partly drawn),210*,i,i,i,-6*
COc1cccc(NC(=O)C2COc3ccccc3O2)c1 (stereo not drawn),i,i,i,i,i
Nc1nonc1C(=O)NCCN=Cc1ccccc1O,71*,i,i,i,i
SMILES,TRPC4 agonist,TRPC6 inhibitor,TRPC6 act,TRPC4 potent,TRPC4 block
CCCCN(CC)CCNC(=O)c1cc2c(=O)n(C)c3ccccc3c2n1C,67*,i,i,14*,i
CC(C)CCN1CCC(n2nccc2NC(=O)c2ccc3c(c2)OCO3)CC1,i,i,i,i,i
COC(=O)c1ccccc1NC(=S)NC(=O)COc1ccccc1,i,i,i,i,i
CCN(CC(=O)Nc1cccc(OC)c1)C(=O)c1ccco1,i,i,i,i,i
O=S(=O)(c1ccccc1)N1CCN(c2ccnc3cc(Cl)ccc23)CC1,i,i,i,13*,i
O=C(NC(=S)NNC(=O)c1ccco1)c1ccc(Br)cc1,121*,i,i,i,-8*
